In ChEMBL document CHEMBL1141097, “Indole-3-acetic acid antagonists of the prostaglandin D2 receptor CRTH2” (J Med Chem, 2005):

Legend:
[1] = target: T1, Prostaglandin D2 receptor 2 (Homo sapiens, UniProt Q9Y5Y4); assay: Concentration required to inhibit PGD-2 (10 nM) stimulated [Ca2+] flux in CHO cells expressing human CRTH2 receptor; format: cell-based
T1 sequence (Q9Y5Y4 whole entry): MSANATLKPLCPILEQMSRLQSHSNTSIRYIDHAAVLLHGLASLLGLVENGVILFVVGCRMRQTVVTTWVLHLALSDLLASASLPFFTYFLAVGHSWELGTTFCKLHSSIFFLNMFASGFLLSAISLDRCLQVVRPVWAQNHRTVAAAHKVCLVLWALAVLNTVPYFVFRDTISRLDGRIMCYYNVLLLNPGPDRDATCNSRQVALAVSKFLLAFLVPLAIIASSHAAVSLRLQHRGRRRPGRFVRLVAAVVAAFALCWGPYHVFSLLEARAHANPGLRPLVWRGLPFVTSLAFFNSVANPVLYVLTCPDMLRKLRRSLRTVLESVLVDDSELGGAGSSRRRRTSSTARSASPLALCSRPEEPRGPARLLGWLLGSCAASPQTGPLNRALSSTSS
Summary of the method: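 CHO cells expressing human CRTH2 were stimulated with 10 nM PGD2 and calcium mobilization was read. Inhibition is expressed as IC50. Antagonism was also tested by parallel shifts of the PGD2 dose–response curve with increasing antagonist (pA2).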

[2] = target: T1, Prostaglandin D2 receptor 2; assay: Binding affinity towards human CRTH2 receptor expressed in CHO cells; format: cell-based
Summary of the method: (§1)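 Radioligand binding on membranes from CHO cells expressing recombinant human CRTH2 or human DP receptor, reported as Ki.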

[3] = target: T2, Prostaglandin D2 receptor (Homo sapiens, UniProt Q13258); assay: Binding affinity towards human DP receptor expressed in CHO cells; format: cell-based; summary of the method: as §1
T2 sequence (Q13258 whole entry): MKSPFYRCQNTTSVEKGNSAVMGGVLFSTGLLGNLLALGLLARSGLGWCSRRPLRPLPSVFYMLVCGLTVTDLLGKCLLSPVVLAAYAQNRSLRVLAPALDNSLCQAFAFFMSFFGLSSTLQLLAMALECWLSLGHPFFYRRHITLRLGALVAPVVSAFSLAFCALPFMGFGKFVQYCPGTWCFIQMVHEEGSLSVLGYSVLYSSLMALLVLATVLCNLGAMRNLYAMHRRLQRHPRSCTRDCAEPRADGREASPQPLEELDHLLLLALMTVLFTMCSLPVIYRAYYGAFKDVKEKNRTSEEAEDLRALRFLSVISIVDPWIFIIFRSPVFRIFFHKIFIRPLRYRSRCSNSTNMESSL

[4] = Area under curve for the compound upon p.o. dose of 10 mg/kg in rats; format: ADME, organism-based; design: dose 10 mg/kg, route oral; settings: rat, in vivo, po
Summary of the method: (§2)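 Rats given a single dose, 1 mg/kg intravenous or 10 mg/kg oral, then sampled for plasma levels. Cmax, Tmax and AUCinf come from the plasma concentration–time profile.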

[5] = Maximum plasma concentration upon i.v. dose of 1 mg/kg in rats; format: ADME, organism-based; design: dose 1 mg/kg, route intravenous; settings: rat, iv; summary of the method: as §2
[6] = Maximum plasma concentration upon p.o. dose of 10 mg/kg in rats; format: ADME, organism-based; design: dose 10 mg/kg, route oral; settings: rat, po; summary of the method: as §2
[7] = Oral bioavailability upon p.o. dose of 10 mg/kg in rats; format: ADME, organism-based; settings: rat, in vivo
[8] = Area under curve for the compound upon i.v. dose of 1 mg/kg in rats; format: ADME, organism-based; design: dose 1 mg/kg, route intravenous; settings: rat, in vivo, iv; summary of the method: as §2
[9] = Time taken by the compound to reach its maximum concentration in plasma upon p.o. dose of 10 mg/kg in rats; format: ADME, organism-based; design: dose 10 mg/kg, route oral; settings: rat, po; summary of the method: as §2
[10] = target: T1, Prostaglandin D2 receptor 2; assay: In vitro agonist potency towards human CRTH2 receptor expressed in CHO cells; range 15 to 50 nM
[11] = target: T1, Prostaglandin D2 receptor 2; assay: Binding affinity towards human CRTH2 receptor expressed in CHO cells; range 25 nM to 8 uM; format: cell-based

| Compound | IC50 [1] [nM] | Ki [2] [nM] | Ki [3] [nM] | further results |
| --- | --- | --- | --- | --- |
| Cc1ccc(S(=O)(=O)n2c(C)c(CC(=O)O)c3cc(F)ccc32)cc1 | 2180 | 457 | > 10000 | – |
| Cc1nc(S(=O)(=O)n2c(C)c(CC(=O)O)c3cc(F)ccc32)cn1C | > 10000 | 2980 | > 10000 | – |
| CCCCS(=O)(=O)n1c(C)c(CC(=O)O)c2cc(F)ccc21 | 842 | 634 | > 10000 | – |
| Cc1c(CC(=O)O)c2cc(F)ccc2n1S(=O)(=O)c1cccc(F)c1 | 639 | 225 | 6890 | – |
| Cc1c(CC(=O)O)c2cc(F)ccc2n1S(=O)(=O)c1ccc(S(C)(=O)=O)cc1 | 158 | 68 | > 10000 | AUC [4]: 3480 ng·h/mL; Cmax [5]: 1800 ng/mL; Cmax [6]: 332 ng/mL; bioavailability [7]: 56%; AUC [8]: 619 ng·h/mL; Tmax [9]: 1.8 h |
| Cc1c(CC(=O)O)c2cc(F)ccc2n1S(=O)(=O)c1ccccc1 | 987 | 250 | 4860 | – |
| Cc1c(CC(=O)O)c2cc(F)ccc2n1S(=O)(=O)c1ccc(Cl)cc1 | 26 | 29 | 8460 | – |
| COc1ccc(S(=O)(=O)n2c(C)c(CC(=O)O)c3cc(F)ccc32)cc1 | 318 | 299 | 7710 | – |
| Cc1c(CC(=O)O)c2cc(F)ccc2n1S(=O)(=O)c1ccc(F)cc1 | 158 | 71 | > 10000 | – |
| O=C(O)C[C@@H]1CCn2c1c(Sc1ccc(Cl)cc1)c1ccc(F)cc12 | – | 0.8 | – | – |
| Cc1c(CC(=O)O)c2cc(F)ccc2n1S(=O)(=O)c1cc(Cl)ccc1Cl | 44 | 19 | 1870 | – |
| COc1ccc2c(c1)c(CC(=O)O)c(C)n2C(=O)c1ccc(Cl)cc1 [INDOMETHACIN] | – | – | – | EC50 [10]: 50 nM; Ki [11]: 8000 nM |
| CSc1ccc(C=C2C(C)=C(CC(=O)O)c3cc(F)ccc32)cc1 [SULINDAC SULFIDE] | – | 3500 | – | – |
